Measured values taken from ChEMBL document CHEMBL3352164, “Discovery of N-(2,4-di-tert-butyl-5-hydroxyphenyl)-4-oxo-1,4-dihydroquinoline-3-carboxamide (VX-770, ivacaftor), a potent and orally bioavailable CFTR potentiator” (J Med Chem, 2014).
pEC50: −log10 of the molar value.

Assays:
[1] = system: Cystic fibrosis transmembrane conductance regulator (Homo sapiens), P13569 [F508del]; assay: Potentiation of human CFTR F508del mutant expressed in mouse NIH-3T3 cells at 30 uM after 30 mins by fluorescent voltage sensing optical assay relative to VRT-532; assay type: cell-based; settings: NIH3T3
How it was run: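 Same F508del-CFTR NIH-3T3 membrane-potential assay: 27 °C correction for 16–24 h, dye plus compound for 30 min at room temperature, then forskolin in Cl−-free bath. Compounds below 50% activity at 30 μM were not titrated. Their response at 30 μM is given as % of VRT-532.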

[2] = target: Cystic fibrosis transmembrane conductance regulator (Homo sapiens, UniProt P13569, F508DEL); assay: Potentiation of human CFTR F508del mutant expressed in mouse NIH-3T3 cells after 30 mins by fluorescent voltage sensing optical assay; assay type: cell-based, NIH3T3
How it was run: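 NIH-3T3 fibroblasts stably expressing human F508del-CFTR were held 16–24 h at 27 °C to correct misfolding. Cells were washed in NaCl/HEPES bath, pH 7.4, then loaded with voltage-sensing dyes plus compound for 30 min at room temperature. Cl−-free bath with forskolin was added once, and membrane potential change was read by fluorescence. EC50 is mean ± SD of at least three determinations.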

[3] = Clearance in Sprague-Dawley rat at 2.49 mg/kg, iv; assay type: ADME, organism-based; design: dose 2.49 mg/kg, route intravenous; settings: in vivo
How it was run: (§1)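 Animals (n = 3/group; male mouse, Sprague-Dawley rat, beagle dog, cynomolgus monkey) got a single iv dose in dimethyl isosorbide/ethanol/PEG400/D5W (10%/15%/35%/40%) at 1 mL/kg. Heparinized blood was drawn via an indwelling carotid cannula from predose to 48 h. Plasma was assayed by LC/MS/MS (LLOQ 1 ng/mL, linear 1–2500 ng/mL). Parameters came from noncompartmental analysis of mean profiles using measured doses.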

[4] = Half life in Sprague-Dawley rat at 2.49 mg/kg, iv; assay type: ADME, organism-based; design: dose 2.49 mg/kg, route intravenous; settings: in vivo; how it was run: as §1
[5] = Volume of distribution at steady state in Sprague-Dawley rat at 2.49 mg/kg, iv; assay type: ADME, organism-based; design: dose 2.49 mg/kg, route intravenous; settings: in vivo, read-out: Vdss; how it was run: as §1
[6] = AUC (0 to infinity) in Sprague-Dawley rat at 2.49 mg/kg, iv; assay type: ADME, organism-based; design: time infinity, dose 2.49 mg/kg, route intravenous; settings: plasma
How it was run: (§2)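 Male Sprague−Dawley rats, n = 3/group, single iv dose in dimethyl isosorbide/ethanol/PEG400/D5W (10%/15%/35%/40%) at 1 mL/kg. Carotid cannula blood at predose, 5, 15, 30, 45 min and 1, 2, 4, 6, 8, 12, 24, 36, 48 h. Plasma levels by LC/MS/MS (LLOQ 1 ng/mL, linear 1–2500 ng/mL). Noncompartmental analysis of mean profiles using measured doses.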

[7] = Clearance in Sprague-Dawley rat at 2.45 mg/kg, iv; assay type: ADME, organism-based; design: dose 2.45 mg/kg, route intravenous; settings: in vivo; how it was run: as §1
[8] = Half life in Sprague-Dawley rat at 2.45 mg/kg, iv; assay type: ADME, organism-based; design: dose 2.45 mg/kg, route intravenous; settings: in vivo; how it was run: as §1
[9] = AUC (0 to infinity) in Sprague-Dawley rat at 2.45 mg/kg, iv; assay type: ADME, organism-based; design: time infinity, dose 2.45 mg/kg, route intravenous; settings: plasma; how it was run: as §2
[10] = Volume of distribution at steady state in Sprague-Dawley rat at 2.45 mg/kg, iv; assay type: ADME, organism-based; design: dose 2.45 mg/kg, route intravenous; settings: in vivo, read-out: Vdss; how it was run: as §1

Chain of Cystic fibrosis transmembrane conductance regulator (P13569 as listed by the source): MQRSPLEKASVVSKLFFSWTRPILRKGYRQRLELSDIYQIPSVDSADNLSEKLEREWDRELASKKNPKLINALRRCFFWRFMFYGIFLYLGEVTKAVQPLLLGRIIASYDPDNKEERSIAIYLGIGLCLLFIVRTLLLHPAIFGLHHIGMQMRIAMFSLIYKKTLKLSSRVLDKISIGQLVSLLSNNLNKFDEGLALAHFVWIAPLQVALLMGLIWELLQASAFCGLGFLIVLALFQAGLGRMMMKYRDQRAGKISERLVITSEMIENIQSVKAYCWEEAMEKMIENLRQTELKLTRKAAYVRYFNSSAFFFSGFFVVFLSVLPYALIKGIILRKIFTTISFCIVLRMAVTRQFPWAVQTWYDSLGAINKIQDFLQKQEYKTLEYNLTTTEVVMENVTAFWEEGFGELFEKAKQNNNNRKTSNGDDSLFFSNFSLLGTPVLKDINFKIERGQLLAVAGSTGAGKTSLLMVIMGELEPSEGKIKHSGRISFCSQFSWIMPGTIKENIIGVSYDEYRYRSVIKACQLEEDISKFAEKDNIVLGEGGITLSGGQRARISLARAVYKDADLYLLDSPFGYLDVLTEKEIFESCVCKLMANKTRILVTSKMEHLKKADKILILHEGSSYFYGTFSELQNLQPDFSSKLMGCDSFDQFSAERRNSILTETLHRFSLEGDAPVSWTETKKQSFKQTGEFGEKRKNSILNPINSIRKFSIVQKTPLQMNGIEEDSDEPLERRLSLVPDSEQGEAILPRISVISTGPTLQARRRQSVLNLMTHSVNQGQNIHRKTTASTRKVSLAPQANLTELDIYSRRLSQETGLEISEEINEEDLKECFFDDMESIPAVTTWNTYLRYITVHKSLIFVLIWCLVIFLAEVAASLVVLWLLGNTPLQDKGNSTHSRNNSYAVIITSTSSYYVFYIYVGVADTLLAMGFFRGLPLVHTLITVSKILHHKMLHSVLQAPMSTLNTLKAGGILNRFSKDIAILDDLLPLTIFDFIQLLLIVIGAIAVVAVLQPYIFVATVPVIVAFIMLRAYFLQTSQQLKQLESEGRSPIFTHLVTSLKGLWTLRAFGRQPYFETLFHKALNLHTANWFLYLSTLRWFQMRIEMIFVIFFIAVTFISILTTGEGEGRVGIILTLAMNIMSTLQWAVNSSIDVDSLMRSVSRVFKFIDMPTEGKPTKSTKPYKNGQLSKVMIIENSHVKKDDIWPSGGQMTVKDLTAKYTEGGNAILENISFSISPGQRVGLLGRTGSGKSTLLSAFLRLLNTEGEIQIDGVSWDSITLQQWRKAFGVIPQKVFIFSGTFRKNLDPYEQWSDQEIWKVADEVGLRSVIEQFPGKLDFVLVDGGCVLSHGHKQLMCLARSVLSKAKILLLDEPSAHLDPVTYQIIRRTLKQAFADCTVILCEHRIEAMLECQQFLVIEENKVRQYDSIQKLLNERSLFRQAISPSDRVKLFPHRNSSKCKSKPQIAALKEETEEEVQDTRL
Chain of Cystic fibrosis transmembrane conductance regulator (Homo sapiens), P13569 [F508del] (P13569 as listed by the source): as above

Compound	pEC50 [2]	further results
O=C(Nc1cnc2ccccc2c1O)c1ccc2cc[nH]c2c1		Activity [1]: 8%
O=C(Nc1ccc2ccccc2c1)c1c[nH]c2ccccc2c1=O	6.10	
CCCc1ccc(NC(=O)c2c[nH]c3ccccc3c2=O)cc1N	6.40	
CCc1cccc(CC)c1NC(=O)c1c[nH]c2ccccc2c1=O	5.82	
CC(C)(C)c1ccc(NC(=O)c2c[nH]c3ccccc3c2=O)cc1CO	7.00	
O=C(c1cnc2ccccc2c1)N(Cc1ccccc1)Cc1ccccc1	4.80	
CC(C)(C)c1cc2cc[nH]c2cc1NC(=O)c1c[nH]c2ccccc2c1=O	7.96	clearance [3]: 15.8 mL/min/kg; half-life [4]: 2.9 h; Vd [5]: 3.3 L/kg; AUC(0-inf) [6]: 2640 ng·h/mL
CC(C)(C)c1cc(C(F)(F)F)c(NC(=O)c2c[nH]c3ccccc3c2=O)cc1O	8.52	
COC(=O)Nc1cc(NC(=O)c2c[nH]c3ccccc3c2=O)ccc1C(C)(C)C	5.46	
O=C(Nc1ccc2cn[nH]c2c1)c1c[nH]c2ccccc2c1=O	5.25	
CC(C)c1ccccc1NC(=O)c1c[nH]c2ccccc2c1=O	6.70	
CC(C)(C)c1ccc(NC(=O)c2c[nH]c3ccccc3c2=O)cc1CN		Activity [1]: 20%
CCc1ccc(NC(=O)c2c[nH]c3ccccc3c2=O)cc1	6.10	
CC(C)(C)c1c[nH]c2cc(NC(=O)c3c[nH]c4ccccc4c3=O)ccc12	8.05	clearance [7]: 60.7 mL/min/kg; half-life [8]: 1.3 h; AUC(0-inf) [9]: 700 ng·h/mL; Vd [10]: 4.4 L/kg
CC(C)c1ccc(NC(=O)c2c[nH]c3ccccc3c2=O)cc1	6.70	
CC(C)(C)c1ccc(NC(=O)c2c[nH]c3ccccc3c2=O)cc1C(=O)O		Activity [1]: 13%
CC(C)(C)c1ccc(NC(=O)c2c[nH]c3ccccc3c2=O)cc1F	7.00	
O=C(Nc1ccc2nc[nH]c2c1)c1c[nH]c2ccccc2c1=O		Activity [1]: 12%
O=C(c1cnc2ccccn2c1=O)N(Cc1ccccc1)Cc1ccccc1		Activity [1]: 10%
O=c1c(S(=O)(=O)Nc2ccc3cc[nH]c3c2)c[nH]c2ccccc12		Activity [1]: 1%
O=C1Cc2ccc(NC(=O)c3c[nH]c4ccccc4c3=O)cc2N1		Activity [1]: 21%
O=C(Nc1ccccc1)c1c[nH]c2ccccc2c1=O	5.89	
O=C(c1c[nH]c2ccccc2c1=O)N(Cc1ccccc1)Cc1ccccc1	5.68	
CC(C)(C)c1ccc(NC(=O)c2c[nH]c3ccccc3c2=O)cc1N	7.00	
